Here are results for nine molecules from ChEMBL document CHEMBL1121883, “1-(Naphthylalkyl)-1H-imidazole derivatives, a new class of anticonvulsant agents” (J Med Chem, 1981).

“And” between values parts separate entries of the source, which are not always exact repeats. Identical values can stand only once.

Series [1] relates to Mus musculus. Nature of the series: Protective index is defined as ND50 (i.p.) divided by MES ED50(i.p.). The class given is functional. The essentials:
(§1)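 Ratio of ND50 from the wire traction test to MES ED50, both measured by the same route (ip or oral) in the same animals. Quantal dose-response data for each were evaluated by Litchfield-Wilcoxon.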

The test system of series [2] is Mus musculus. Nature of the series: Compound was evaluated for anticonvulsant activity by maximal electroshock assay(MES) in mice after po administration; 34-89. It is filed as functional. The essentials:
(§2)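 Male Hilltop ICR-derived mice (19-30 g), groups of 8-10, given compound or aqueous vehicle orally. The transcorneal 60-Hz shock (50 mA, 0.2 s) followed a 30 min pretreatment and a wire-hang neurological check (10 s). ED50 and 95% confidence limits were obtained from quantal data by the Litchfield-Wilcoxon method.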

For series [3], the system named is Mus musculus. Put plainly: Protective index defined as ND50 (p.o.) divided by MES ED50(op). It is filed as functional. The essentials: as §1
For series [4], the system named is Mus musculus. Put plainly: Dose causing a neurological deficit in 50% of mice following p.o. administration. The class given is functional. The essentials: (§3)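 Traction test in male Hilltop ICR-derived mice (19-30 g, groups of 8-10) just before electroshock, 15 min after ip or 30 min after oral dosing. Mice placed on a 16-gauge, 65-cm copper wire 40 cm above the table; deficit scored as failure to stay on for 10 s. ND50 with 95% limits by Litchfield-Wilcoxon.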

Series [5] concerns Mus musculus. Put plainly: Dose of compound causing a neurological deficit in 50% of mice after ip administration; 20-35. It is filed as functional. The essentials: as §3
The subject of series [6] is Rattus norvegicus. Put plainly: Dose of compound causing a neurological deficit in 50% of rat after ip administration. The class given is functional. Summed up: (§4)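 Rats (Simonsen Sprague-Dawley-derived, 80-110 g, groups of 8-10) placed on a suspended 16-gauge, 65-cm copper wire just before electroshock. Deficit scored as inability to remain for 8 s. Pretreatment was 15 min ip or 30 min oral. Quantal data analysed by Litchfield-Wilcoxon to give ND50 with 95% limits.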

For series [7], the system named is Rattus norvegicus. Put plainly: Dose of compound causing a neurological deficit in 50% of rat after po administration. The class given is functional. The essentials:
as §4

A short description of series [8]: Lethal dose was measured in mice after ip administration. It is filed as toxicity, organism-based. The following applies: mouse, in vivo. The essentials:
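Male Simonsen ICR-derived mice (16-24 g), groups of three, given compound ip in increasing doses within a behavioral screen. Deaths counted on day 5, and LD50 estimated from 5-day survival. Quantal data analysed by the Litchfield-Wilcoxon method.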

The subject of series [9] is Mus musculus. Nature of the series: Anticonvulsant activity in mouse maximal electroshock assay following i.p. administration. The class given is functional. The following applies: ip. The essentials:
(§5)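 Male Hilltop ICR-derived mice (19-30 g), groups of 8-10, dosed ip with compound or aqueous vehicle. After 15 min pretreatment, a transcorneal 60-Hz, 50 mA shock was given for 0.2 s. Just before the shock, each mouse was tested on a horizontal wire (10 s). Quantal data were analysed by Litchfield-Wilcoxon to give ED50 with 95% confidence limits.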
Background: Protection in the maximal electroshock model is a classic sign of anticonvulsant action.

The test system of series [10] is Mus musculus. Nature of the series: compound was evaluated for anticonvulsant activity by maximal electroshock assay(MES) in mice after po administration. The class given is functional. Summed up:
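Male Hilltop ICR-derived mice, 19-30 g, groups of 8-10, dosed orally with compound or aqueous vehicle. Transcorneal electroshock (50 mA, 60 Hz, 0.2 s) delivered 30 min after dosing, immediately after a wire-hang neurological test. ED50 with 95% confidence limits estimated from quantal data by Litchfield-Wilcoxon.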

The test system of series [11] is Rattus norvegicus. Nature of the series: Compound was evaluated for anticonvulsant activity by maximal electroshock assay(MES) in rat after ip administration.
Series [12] relates to Mus musculus. Put plainly: Dose causing a neurological deficit in 50% of mice after ip administration. The class given is functional. Summed up:
as §3

Series [13] deals with Rattus norvegicus. Nature of the series: Compound was evaluated for anticonvulsant activity by maximal electroshock assay(MES) in rat after po administration. The class given is functional. Summed up:
(§6)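 Male Simonsen Sprague-Dawley-derived rats, 80-110 g, groups of 8-10, dosed with compound or aqueous vehicle; pretreatment 15 min after ip or 30 min after oral dosing. Transcorneal electroshock, 150 mA, 60 Hz, 0.2 s, given after the wire test. ED50 with 95% confidence limits from quantal data by Litchfield-Wilcoxon.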

Series [14] relates to Mus musculus. Nature of the series: Compound was evaluated for anticonvulsant activity by maximal electroshock assay(MES) in mice after ip administration; 27-41. The class given is functional. The essentials:
as §5

For series [15], the system named is Mus musculus. Put plainly: Compound was evaluated for anticonvulsant activity by maximal electroshock assay(MES) in mice after ip administration; 20-42. It is filed as functional. The essentials: as §5
Series [16] relates to Mus musculus. Nature of the series: Compound was evaluated for anticonvulsant activity by maximal electroshock assay(MES) in mice after po administration. It is filed as functional. Summed up:
as §2

Series [17] relates to Mus musculus. Nature of the series: Dose of compound causing a neurological deficit in 50% of mice after ip administration; 32-89. The class given is functional. The essentials: as §3
Series [18] deals with Mus musculus. Nature of the series: Compound was evaluated for anticonvulsant activity by maximal electroshock assay(MES) in mice after po administration; 33-62. The class given is functional. Summed up: as §2
For series [19], the system named is Mus musculus. Put plainly: Dose of compound causing a neurological deficit in 50% of mice after ip administration; 70-93. It is filed as functional. The essentials:
as §3

Series [20] deals with Mus musculus. Nature of the series: Compound was evaluated for anticonvulsant activity by maximal electroshock assay(MES) in mice after ip administration; 23-38. The class given is functional. The essentials:
as §5

Series [21] concerns Mus musculus. Put plainly: Dose of compound causing a neurological deficit in 50% of mice after ip administration; 17-61. The class given is functional. The essentials: as §3
The test system of series [22] is Mus musculus. Nature of the series: Compound was evaluated for anticonvulsant activity by maximal electroshock assay(MES) in mice after ip administration; 9-26. The class given is functional. Summed up: as §5
The test system of series [23] is Mus musculus. Put plainly: Compound was evaluated for anticonvulsant activity by maximal electroshock assay(MES) in mice after ip administration; 18-28. The class given is functional. Summed up: as §5
For series [24], the system named is Mus musculus. Nature of the series: Dose of compound causing a neurological deficit in 50% of mice after ip administration; 71-111. The class given is functional. Summed up:
as §3

Series [25] relates to Mus musculus. Nature of the series: Compound was evaluated for anticonvulsant activity by maximal electroshock assay(MES) in mice after ip administration; 18-25. It is filed as functional. The essentials: as §5
The subject of series [26] is Rattus norvegicus. Nature of the series: Compound was evaluated for anticonvulsant activity by maximal electroshock assay(MES) in rat after po administration; 31-105. The class given is functional. The essentials:
as §6

For series [27], the system named is Mus musculus. Put plainly: Dose of compound causing a neurological deficit in 50% of mice after ip administration; 53-96. The class given is functional. The essentials: as §3
Series [28] deals with Mus musculus. Nature of the series: Compound was evaluated for anticonvulsant activity by maximal electroshock assay(MES) in mice after po administration; 55-105. It is filed as functional. Summed up:
as §2

On to `CC1CCOC(Cn2ccnc2)(c2ccc3ccccc3c2)O1` (configuration not stated), for which the results for the PI in the series on Mus musculus [1] and with Mus musculus [3] were 1.4 and above 1.8, respectively. Further, the median effective dose (ED50) (commonly the dose that gives a 50% effect, or the effect in half of the subjects) in the series on Mus musculus [2] turned out to be 56 mg/kg. Further, the ND50 in the series with Mus musculus [4] was above 100 mg/kg; with Mus musculus [5], 26 mg/kg.
In the series on Mus musculus [1], `O=C1NC(=O)C(c2ccccc2)(c2ccccc2)N1` [PHENYTOIN] showed a PI above 23.1. Further, the ND50 with Rattus norvegicus [6] was above 300 mg/kg; in the series on Rattus norvegicus [7], above 300 mg/kg; with Mus musculus [4] it was above 200 mg/kg; in the series with Mus musculus [12] it was above 300 mg/kg. In addition, the 50% lethal dose (LD50) (in general, the dose at which mortality reaches 50%) in series [8] is above 300 mg/kg. Further, the median effective dose (ED50) is 13 mg/kg in the series with Mus musculus [9], 22 mg/kg in the series with Mus musculus [10], 21 mg/kg in the series on Rattus norvegicus [11] and 85 mg/kg in the series on Rattus norvegicus [13].
Turning to `c1ccc2cc(C3(CCn4ccnc4)OCCO3)ccc2c1`, the PI with Mus musculus [1] is above 2.9. The same molecule had an ED50 in the series on Mus musculus [14] of 35 mg/kg. This molecule also returned an ND50 with Mus musculus [12] above 100 mg/kg.
Consider `COc1ccc2cc(C(=O)Cn3ccnc3)ccc2c1.Cl`, for which the PI in the series on Mus musculus [1] was above 3.3. Further, the ED50 in the series on Mus musculus [15] is 31 mg/kg; in the series on Mus musculus [16] it was above 100 mg/kg. In series [8], the LD50 is above 100 mg/kg. Besides, the ND50 with Mus musculus [4] and with Mus musculus [12] was above 100 mg/kg throughout.
Regarding `CC1(C)COC(Cn2ccnc2)(c2ccc3ccccc3c2)OC1.Cl`, the figures for the PI in the series on Mus musculus [1] and with Mus musculus [3] were 2 and above 2.1, respectively. In [8], this molecule displayed an LD50 above 100 mg/kg. The ND50 was 52 mg/kg in the series on Mus musculus [17] and above 100 mg/kg with Mus musculus [4]. This molecule yielded an ED50 in the series with Mus musculus [18] of 47 mg/kg.
With `CC(C)c1ccc(C(=O)Cn2ccnc2)c2ccccc12.Cl`, the PI in the series with Mus musculus [1] stood at 2.9. In addition, the ND50 in the series on Mus musculus [19] came to 81 mg/kg. In the series with Mus musculus [20], this molecule had an ED50 of 28 mg/kg.
Consider `O=S(=O)(O)O.c1ccc(OC(Cn2ccnc2)c2ccc3ccccc3c2)cc1` (configuration not stated), for which the PI in the series with Mus musculus [1] amounted to 2.1. In the series on Mus musculus [21], the ND50 was found to be 32 mg/kg. The molecule also had an ED50 with Mus musculus [22] of 15 mg/kg.
`CCC(=O)OC(Cn1ccnc1)c1ccc2ccccc2c1.Cl` (configuration not stated) showed a PI in the series with Mus musculus [1] of 3.6. The molecule further returned an ED50 in the series on Mus musculus [23] of 23 mg/kg. The same molecule registered an ND50 in the series with Mus musculus [24] of 83 mg/kg.
As to `Cc1ccc2cccc(C(=O)Cn3ccnc3)c2c1.Cl`, the PI in the series with Mus musculus [1] is 3.3; in the series on Mus musculus [3], >4.1 and >1.9. The ED50 in the series on Mus musculus [25] was 22 mg/kg; with Rattus norvegicus [26], 52 mg/kg; in the series on Mus musculus [28], 74 mg/kg. In addition, the values for the ND50 in the series on Rattus norvegicus [7], in the series with Mus musculus [27] and in the series on Mus musculus [4] were above 100 mg/kg, 73 mg/kg and above 300 mg/kg, respectively.
